In general, EC50 refers to the concentration that produces a half-maximal response. Higher therefore signals weaker potency. What is called Ki is the equilibrium dissociation constant of an inhibitor or competing ligand from its target. A lower Ki goes with higher affinity.

From ChEMBL document CHEMBL1145564, “Discovery of N-[(3R,5R)-1-azabicyclo[3.2.1]oct-3-yl]furo[2,3-c]pyridine-5-carboxamide as an agonist of the alpha7 nicotinic acetylcholine receptor: in vitro and in vivo activity” (Bioorg Med Chem Lett, 2008) come the findings set out here.

For data set [1], the target named is Neuronal acetylcholine receptor subunit alpha-7 (Homo sapiens, UniProt P36544). Put plainly: Agonist activity at alpha7-5HT3 chimera expressed in human SH-EP1 cells by FLIPR assay. The class given is functional, cell-based.
Data set [2] can be described thus: Metabolic stability in rat liver microsomes assessed as hepatic extraction ratio after 30 mins. Type of data set: ADME, Microsome. The method in brief: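 Rat liver microsome incubation; stability reported as fraction of compound remaining after 30 min relative to t0 concentration.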
(Liver microsomes are vesicles of endoplasmic reticulum, rich in cytochrome P450 enzymes.)

The target in data set [3] is Neuronal acetylcholine receptor subunit alpha-7 (Rattus norvegicus, UniProt Q05941). Put plainly: Displacement of [3H]MLA from alpha-7 nACh receptor in rat brain. The class given is tissue-based. The method in brief:
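Rat brain homogenate binding with [3H]MLA; individual Ki values, mean ± SEM reported when more than 3 measurements.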
(Loss of bound radioactivity is the signal in a displacement assay; it reports binding, not function.)

Chain of Neuronal acetylcholine receptor subunit alpha-7 (Homo sapiens, UniProt P36544) (P36544 23-502 limits assumed): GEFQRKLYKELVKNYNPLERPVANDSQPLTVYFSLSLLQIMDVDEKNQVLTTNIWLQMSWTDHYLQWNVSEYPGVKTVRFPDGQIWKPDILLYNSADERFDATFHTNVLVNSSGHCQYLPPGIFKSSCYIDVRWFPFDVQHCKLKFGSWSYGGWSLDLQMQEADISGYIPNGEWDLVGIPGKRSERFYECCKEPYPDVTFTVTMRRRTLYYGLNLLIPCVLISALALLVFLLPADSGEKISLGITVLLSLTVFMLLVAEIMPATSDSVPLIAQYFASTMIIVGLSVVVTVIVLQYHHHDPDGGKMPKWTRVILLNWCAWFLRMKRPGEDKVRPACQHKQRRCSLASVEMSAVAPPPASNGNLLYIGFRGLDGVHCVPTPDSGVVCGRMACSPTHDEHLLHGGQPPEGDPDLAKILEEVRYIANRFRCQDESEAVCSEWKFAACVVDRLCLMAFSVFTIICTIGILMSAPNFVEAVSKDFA
Chain of Neuronal acetylcholine receptor subunit alpha-7 (Rattus norvegicus, UniProt Q05941) (Q05941 whole entry): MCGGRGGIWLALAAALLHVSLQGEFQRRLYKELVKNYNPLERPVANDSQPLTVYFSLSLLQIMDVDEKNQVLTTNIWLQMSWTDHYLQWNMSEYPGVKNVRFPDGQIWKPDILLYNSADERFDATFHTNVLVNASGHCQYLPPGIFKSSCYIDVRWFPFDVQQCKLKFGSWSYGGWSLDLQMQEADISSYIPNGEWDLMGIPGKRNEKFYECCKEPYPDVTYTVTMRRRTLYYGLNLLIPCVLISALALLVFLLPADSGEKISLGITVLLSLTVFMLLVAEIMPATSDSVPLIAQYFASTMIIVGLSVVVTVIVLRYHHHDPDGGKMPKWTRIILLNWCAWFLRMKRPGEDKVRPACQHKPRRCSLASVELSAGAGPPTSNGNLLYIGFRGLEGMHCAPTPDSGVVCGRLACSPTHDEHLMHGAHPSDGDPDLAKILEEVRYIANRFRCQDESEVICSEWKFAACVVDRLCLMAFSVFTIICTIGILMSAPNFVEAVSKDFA

For `O=C(N[C@@H]1C[C@H]2CCN(C2)C1)c1cc2sccc2cn1`, in data set [1], the EC50 came to 70 nM. For the same compound, the hepatic extraction ratio at 0.5 h in data set [2] came to 0.71. This compound had a Ki in data set [3] of 7 nM.
Take `O=C(N[C@H]1CN2CCC1CC2)c1ccc(Cl)cc1` [PNU-282987]: the response in data set [1] was half-maximal at 128 nM (EC50). Further, the hepatic extraction ratio at 0.5 h in data set [2] was under 0.27.
As for `O=C(N[C@@H]1C[C@H]2CCN(C2)C1)c1cc2cccn2cn1`, it took 129 nM to reach a half-maximal effect in data set [1] (EC50). The hepatic extraction ratio at 0.5 h in data set [2] turned out to be 0.86. In data set [3], the Ki came out at 14 nM.
For `O=C(N[C@@H]1C[C@H]2CCN(C2)C1)c1ccc(Cl)cc1`, it took 190 nM to reach a half-maximal effect in data set [1] (EC50). Besides, in data set [2], the hepatic extraction ratio at 0.5 h turned out to be 0.37.
